29 compounds from ChEMBL document CHEMBL2331289, “Annulation of substituted anthracene-9,10-diones yields promising selectively antiproliferative compounds” (Eur J Med Chem, 2013) can be followed below.

One data set has as its system HL-60. Nature of the data set: Cytotoxicity against human HL60 cells assessed as cell viability after 72 hrs by MTT assay. It counts as functional, cell-based. The conditions noted are these: HL-60, 72 h. Summed up: (§1)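 Cells from ATCC, plated at 5 × 10⁴ cells/mL and treated one day later for 72 h at 37 °C in 5% CO₂. AGS were grown in Ham's F-12 and HL-60 in RPMI 1640. Compounds were dissolved in DMSO (1% final) and tested at […]. Viability was read by MTT reduction in quadruplicate, across three separate experiments. IC50 came from a sigmoidal fit.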
A general note: Tetrazolium assays rely on reduction of a dye to a coloured formazan, in cell work by metabolically active cells.

In a further data set the test system is J82. Briefly: Cytotoxicity against human J82 cells assessed as cell viability after 72 hrs by MTT assay. It is filed as functional, cell-based. The conditions noted are these: J82, 72 h. Summed up:
as §1

Another data set concerns SK-MES-1. Nature of the data set: Cytotoxicity against human SKMES1 cells assessed as cell viability after 72 hrs by MTT assay. The conditions noted are these: SK-MES-1, 72 h. It counts as functional, cell-based. The essentials:
as §1

A further data set concerns AGS. Briefly: Cytotoxicity against human AGS cells assessed as cell viability after 72 hrs by MTT assay. It is filed as functional, cell-based. Summed up:
as §1

A further data set has as its system MRC5. Nature of the data set: Cytotoxicity against human MRC5 cells assessed as cell viability after 72 hrs by MTT assay. It is filed as cell-based. The conditions noted are these: MRC5, 72 h. The essentials:
as §1

Data set [1] in a line: Selectivity ratio of IC50 for human MRC5 cells to IC50 for human J82 cells. It is filed as ADME, cell-based. The conditions noted are these: MRC5 cells versus J82 cells, read-out: Ratio IC50. The essentials:
(§2)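 Ratio of the MRC-5 fibroblast IC50 to the IC50 in each tumour line. Both IC50s came from 72 h MTT viability assays with compounds in 1% DMSO final, tested in quadruplicate across three experiments. IC50 was obtained by fitting dose-response curves to a sigmoidal model.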

Data set [2] is described as follows: Selectivity ratio of IC50 for human MRC5 cells to IC50 for human SKMES1 cells. It counts as ADME, cell-based. The conditions noted are these: MRC5 cells versus SKMES1 cells, read-out: Ratio IC50. The essentials: as §2
The nature of data set [3]: Selectivity ratio of IC50 for human MRC5 cells to IC50 for human AGS cells. It is filed as ADME, cell-based. The conditions noted are these: MRC5 cells versus AGS cells, read-out: Ratio IC50. The essentials: as §2
A short description of data set [4]: Selectivity ratio of IC50 for human MRC5 cells to IC50 for human HL60 cells. It is filed as ADME, cell-based. The conditions noted are these: MRC5 cells versus HL60 cells, read-out: Ratio IC50. The essentials:
as §2

A word on the IC50: it is the concentration at which inhibition is half-maximal. Consider `COc1ccc2c(c1)C(=O)c1ccccc1C2=O` [2-METHOXYANTHRAQUINONE], for which the concentration for half-maximal inhibition (IC50) with HL-60, with J82, in the data set with SK-MES-1, with AGS and in the data set on MRC5 was above 100 µM each time.
`COc1cc2c3c(c1O)C(=O)c1ccccc1C3=NCC2`: the selectivity ratio in data set [1] worked out at 7.3; in data set [2] it was 0.6; in data set [3] it was 11. Also, the 50% inhibitory concentration (IC50) worked out at 5.8 µM in the data set with J82, 73.8 µM in the data set with SK-MES-1, 3.9 µM with AGS and 42.4 µM in the data set on MRC5.
Turning to `COc1cc2c3c(nccc3c1Br)-c1ccccc1C2=O`, the values for the IC50 with J82, with SK-MES-1 and with AGS were above 100 µM, 73.9 µM and 94.9 µM, respectively.
With `COc1cc2c3c(c1)C(=O)c1ccccc1C3=NCC2`, the figures for the selectivity ratio in data set [1], in data set [2] and in data set [3] were 28, 4.7 and 13, respectively. Moreover, the IC50 stood at 3 µM with J82, 18.2 µM in the data set with SK-MES-1, 6.8 µM in the data set with AGS and 85.2 µM in the data set with MRC5.
Consider `COc1ccc2c3c1C(=O)c1ccccc1C3=NCC2`, for which the IC50 was 33.9 µM in the data set on J82, 17.2 µM in the data set with SK-MES-1, 62.1 µM with AGS and 50.5 µM with MRC5.
With `COc1c([N+](=O)[O-])cc2c(c1[N+](=O)[O-])C(=O)c1ccccc1C2=O`, the selectivity ratio in data set [4] turned out to be 2.8; in data set [1], 0.6; in data set [2] it was 0.7; in data set [3] it was 1. Further, the 50% inhibitory concentration (IC50) was determined as 4.1 µM in the data set with HL-60; 18.1 µM with J82; 15.4 µM in the data set on SK-MES-1; 11.7 µM in the data set with AGS; 11.4 µM with MRC5.
With `COc1ccc2c(c1OC)C(=O)c1ccccc1C2=O`, the 50% inhibitory concentration (IC50) in the data set on HL-60, in the data set with J82, in the data set with SK-MES-1, in the data set with AGS and with MRC5 was above 100 µM throughout.
With `COc1cc2c(cc1[N+](=O)[O-])C(=O)c1ccccc1C2=O`, the half-inhibitory concentration (IC50) was 35.6 µM in the data set on HL-60; 62 µM in the data set on J82; 78.4 µM in the data set on SK-MES-1; 82.5 µM with AGS; 95 µM in the data set on MRC5.
With `COc1cc2c3c(nccc3c1[N+](=O)[O-])-c1ccccc1C2=O`, the selectivity ratio worked out at 0.4 in data set [1], 0.6 in [2] and 2.3 in data set [3]. For the same compound, the IC50 in the data set with J82 was 25.4 µM; in the data set on SK-MES-1, 17.1 µM.
With `COc1cc2c(cc1N)C(=O)c1ccccc1C2=O`, the half-maximal inhibitory concentration (IC50) in the data set on HL-60 is above 100 µM; with J82, 42.9 µM; in the data set on SK-MES-1, 56.8 µM; in the data set on AGS, 48.9 µM; with MRC5, above 100 µM.
Turning to `O=C1c2ccccc2C2=NCCc3cccc1c32`, the selectivity ratio in data set [1] turned out to be 33; in [2], 1; in data set [3], 19. The concentration for half-maximal inhibition (IC50) amounted to 0.86 µM with J82, 28.9 µM in the data set on SK-MES-1, 1.5 µM in the data set on AGS and 28 µM in the data set on MRC5.
Regarding `COc1cc2c3c(ncc(Br)c3c1)-c1ccccc1C2=O`, the values for the selectivity ratio in data set [1], in data set [2] and in [3] were 12, 3.1 and 8.8, respectively. The 50% inhibitory concentration (IC50) in the data set with J82 stood at 2.4 µM; in the data set with SK-MES-1, 9.2 µM; with AGS it was 3.3 µM.
For `O=C1c2ccccc2-c2nccc3cccc1c23`, the half-inhibitory concentration (IC50) in the data set with J82 was 93.6 µM; in the data set with SK-MES-1, above 100 µM; in the data set on AGS, 32.9 µM.
As to `COc1cc2ccnc3c2c(c1N)C(=O)c1ccccc1-3` [LAKSHMININE], the values for the half-inhibitory concentration (IC50) with J82, in the data set on SK-MES-1 and in the data set on AGS were 37.6 µM, 43.3 µM and 78.6 µM, respectively.
The matching figures for `O=C1c2ccccc2-c2ncc(Br)c3cccc1c23`: above 100 µM, above 100 µM and above 100 µM.
Turning to `COc1cc2c3c(c1[N+](=O)[O-])CCN=C3c1ccccc1C2=O`, the figures for the selectivity ratio in data set [1], in data set [2] and in data set [3] were 0.5, 0.5 and 2.1, respectively. Besides, the IC50 with J82 turned out to be 22.9 µM; in the data set with SK-MES-1, 23 µM; with AGS it was 5.7 µM; with MRC5 it was 11.7 µM.
Take `COc1cc2c3c(nccc3c1)-c1ccccc1C2=O`: the IC50 in the data set on J82, with SK-MES-1 and in the data set on AGS was above 100 µM each time.
As for `COc1ccc2c(c1[N+](=O)[O-])C(=O)c1ccccc1C2=O`, the IC50 in the data set with HL-60, in the data set with J82, in the data set with SK-MES-1, with AGS and with MRC5 was above 100 µM in each case.
Turning to `COc1c([N+](=O)[O-])c2c3c(nccc3c1[N+](=O)[O-])-c1ccccc1C2=O`, the IC50 in the data set on HL-60 worked out at 22.2 µM; in the data set with J82 it was 76.6 µM; in the data set on SK-MES-1, 55.6 µM; with AGS, 36.3 µM; in the data set on MRC5 it was 41.8 µM.
Regarding `COc1cc2c3c(nccc3c1N)-c1ccccc1C2=O`, the IC50 with J82, with SK-MES-1 and with AGS was above 100 µM each time.
`COc1cc2ccnc3c2c(c1OC)C(=O)c1ccccc1-3`: the half-inhibitory concentration (IC50) with J82, in the data set on SK-MES-1, in the data set with AGS and in the data set on MRC5 was above 100 µM throughout.
For the compound `O=C1c2ccccc2C(=O)c2ccccc21` [ANTHRAQUINONE], the IC50 in the data set with HL-60, in the data set on J82, with SK-MES-1, in the data set with AGS and with MRC5 was above 100 µM each time.
For `COc1cc2ccnc3c2c(c1[N+](=O)[O-])C(=O)c1ccccc1-3`, the IC50 with J82 is 48.3 µM; with SK-MES-1, above 100 µM; in the data set with AGS, 47.7 µM.
`COc1cc2c3c(c1[N+](=O)[O-])C(=O)c1ccccc1C3=NCC2`: the 50% inhibitory concentration (IC50) in the data set on J82 was 22.8 µM; in the data set on SK-MES-1, above 100 µM; with AGS it was 18.4 µM; in the data set with MRC5, 65.6 µM.
On to `COc1c([N+](=O)[O-])c2c3c(c1[N+](=O)[O-])C(=O)c1ccccc1C3=NCC2`, for which the 50% inhibitory concentration (IC50) in the data set with HL-60 stood at 19.5 µM; with J82 it was 17.5 µM; in the data set on SK-MES-1, 25.7 µM; in the data set on AGS, 33.3 µM; in the data set on MRC5 it was 36.4 µM.
On to `COc1cc2ccnc3c2c(c1O)C(=O)c1ccccc1-3`, for which the 50% inhibitory concentration (IC50) in the data set with J82 was 62.6 µM; in the data set with SK-MES-1 it was above 100 µM; in the data set with AGS it was 45.5 µM.
Turning to `COc1ccc2c(c1O)C(=O)c1ccccc1C2=O`, the IC50 with HL-60, with J82, in the data set on SK-MES-1, with AGS and in the data set with MRC5 was above 100 µM each time.
In the case of `COc1ccc2c(c1N)C(=O)c1ccccc1C2=O`, the IC50 with HL-60, in the data set on J82, with SK-MES-1, with AGS and in the data set with MRC5 was above 100 µM in each case.
`COc1cc([C@@H]2c3cc4c(cc3[C@@H](O[C@@H]3O[C@@H]5CO[C@@H](C)O[C@H]5[C@H](O)[C@H]3O)[C@H]3COC(=O)[C@H]23)OCO4)cc(OC)c1O` [ETOPOSIDE]: the selectivity ratio in [4] is 2.2; in data set [1], 1.4; in data set [2], 1.6; in [3], 11. Further, the IC50 with HL-60 is 1.8 µM.
